Assay outcomes: PubChem, several laboratories
XBP1 UPR activ: activators of adaptive arm of unfolded protein response (XBP1) | CHO-XBP1 luciferase reporter, IRE1-XBP1 UPR activation, luminescence; percent of tunicamycin response, DMSO as zero | activation, % at 20 µM | hit rate 0.33% among 330,000;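 active means versus positive control, 20 µM dose yields 30% or more activation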
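Material: CHO-XBP1 cells stably carrying IRE1-XBP1-driven luciferase reporter / Amount: 1000 cells per well / Compound: 20 µM, 1% DMSO / Times: 6 h treatment, 37 °C / Detection: luciferase luminescence / Measure: % activation of reporter signal versus tunicamycin and DMSO controls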
Mdm2 MdmX PPI: disrupts the human Mdm2-MdmX interaction; O15151+Q00987; SaOS-2 split-luciferase Mdm2/MdmX complementation, luminescence; inhibition, % at 8 µM; hit rate 3% among 330,000; AID 485346;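 active means inhibition of at least 50% at 8 µM in the primary screen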
UPR CHOP act: apoptotic UPR (CHOP) activation. hit rate 0.34% among 330,000. CHO-CHOP luciferase reporter, luminescence; percent of tunicamycin response over DMSO baseline. activation, % at 10 µM. AID 449763;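 active means at 10 µM dose, activation of 40% or more, normalized to positive control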
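Evaluation: % reporter activation, DMSO baseline versus tunicamycin full activation; System: CHO-CHOP luciferase reporter cell line; Input: 500 cells/well; Incubation: 6 h compound treatment, 37 °C; Measured by: Steady-Glo luciferase luminescence; Dosing: one dose, 10 µM in 0.5% DMSO; Buffer or medium: F12 medium, 10% FBS; Benchmarks: positive tunicamycin 10 µg/mL, negative DMSO alone.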
ABHD5 PLIN5 PPI: inhibitors of human ABHD5-perilipin-5 interaction | hit rate 0.78% among 360,000 | Q00G26+Q8WTS1 | inhibition, % at 4 µM | Split G. princeps luciferase complementation, luminescence, 4 h;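 active means inhibition above the mean inhibition across every tested compound plus 3 SD, cut at about 22% in these data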
Exocytosis inh: blocks lytic granule exocytosis. TALL-104 LAMP-1 surface exposure, flow cytometry; cells stimulated with thapsigargin and PMA. inhibition, % at 10 µM. hit rate 0.66% among 360,000;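 active means inhibition above about 55%, limit read from the data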
XBP1 UPR conf: confirmation of adaptive unfolded protein response (XBP1) activators. shares compounds with XBP1 UPR activ. CHO-XBP1 IRE1-XBP1 luciferase reporter, luminescence. hit rate 63% among 1,000. activation, % at 20 µM;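 active means reporter signal at least 30% of the positive control's activation in two or more of four replicate wells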
Mdm2-MdmX conf: human Mdm2/MdmX binding inhibition, confirmed. inhibition, % at 8 µM. luminescent assay. shares compounds with Mdm2 MdmX PPI. hit rate 55% among 10,000. AID 489028; in the data active means inhibition above about 40%
FLuc counter: full-length luciferase inhibition in Mdm2/MdmX counter-screen; shares compounds with Mdm2 MdmX PPI; SaOS-2 full-length luciferase counterscreen, luminescence; inhibition, % at 8 µM; hit rate 77% among 6,200;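 active means mean inhibition at 8 µM reaching about 37%, which flags the compound as non-specific, limit read from the data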;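 further: p53-null SaOS-2 cells with luciferase driven by a doxycycline-inducible promoter; compound on cells about two nights before reading with doxycycline added after day one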
Of the large screens only hits and unclear results are named; the others gave an inactive call (follow-up assays come after a bar, where shown). This is a sample that favours compounds with a hit; in the whole collection about 4% have one here.

CC1=CC(C)[C@H](/C=N/n2c(=O)[nH]c3c([nH]c4ccc(C)cc43)c2=O)C(C)C1 (some centres undefined)	XBP1 UPR activ 87, Mdm2 MdmX PPI 86 | XBP1 UPR conf 99 | Mdm2-MdmX conf inactive
CCN(CC)CCn1c(SCC(=O)NCc2ccco2)nc2c(sc3ccccc32)c1=O	none
CN(C)C(=O)CCc1ccc2c3c([nH]c2c1)[C@]1(CCc2ccccc2)[C@@H](C(=O)N2CCCCC2)C[C@H](CC(=O)NCc2ccco2)C(=O)N1CC3	XBP1 UPR activ 33.4, Mdm2 MdmX PPI 97.8 | XBP1 UPR conf inactive | Mdm2-MdmX conf 74.0 | FLuc counter 51.4
Cc1ccc(C(=O)C=Cc2ccc3c(c2)OCO3)c(C)c1	none (no result: XBP1 UPR activ, Mdm2 MdmX PPI, UPR CHOP act)
COc1cc2nc(N3CCN(c4cc(C)ccc4C)CC3)nc(N)c2cc1OC	XBP1 UPR activ 109, Mdm2 MdmX PPI 95 | XBP1 UPR conf 62 | Mdm2-MdmX conf 86 | FLuc counter 51
Cc1ccccc1-c1nc(-c2ccc(Br)o2)no1	none
Cc1cccc2cc(C(c3nnnn3Cc3ccccc3)N3CCCc4ccccc43)c(=O)[nH]c12 (centres undefined)	XBP1 UPR activ 76, Mdm2 MdmX PPI 88 | XBP1 UPR conf 28 | Mdm2-MdmX conf inactive
N/C(=N\c1nc(CSc2ccccn2)cc(=O)[nH]1)Nc1ccc(Cl)cc1Cl	XBP1 UPR activ 32, Mdm2 MdmX PPI 64 | XBP1 UPR conf 32 | Mdm2-MdmX conf inactive
CC(NC(=O)c1ccccc1N)c1ccccc1 (centres undefined)	none
Cn1c(=O)c(Sc2ccccc2)c(O)c2ccccc21	none
Cc1nn(C)c(C)c1NC(=O)c1ccc(Cl)cc1	none
O=C(Nc1cc(S(=O)(=O)N2CCOCC2)ccc1Cl)c1cc([N+](=O)[O-])ccc1Cl	XBP1 UPR activ 69.0, Mdm2 MdmX PPI 96.6 | XBP1 UPR conf inactive | Mdm2-MdmX conf 44.5 | FLuc counter inactive
CC(C)CN=C(NS(=O)(=O)c1ccccc1)C(Cl)(Cl)Cl	XBP1 UPR activ 47, Mdm2 MdmX PPI 88 | XBP1 UPR conf 60 | Mdm2-MdmX conf 81 | FLuc counter inactive
CCc1cc2c(C)ccc(C)c2nc1SCC(=O)Nc1c[nH]c(=O)[nH]c1=O	XBP1 UPR activ 52, Mdm2 MdmX PPI 56 | XBP1 UPR conf 37 | Mdm2-MdmX conf inactive
CC1(C)Cc2c(c(N3CCOCC3)nc3sc4c(NCc5ccccc5)nnnc4c23)CS1	XBP1 UPR activ 137, Mdm2 MdmX PPI 94 | XBP1 UPR conf inactive | Mdm2-MdmX conf inactive
S=C(Nc1ccc(Oc2ccccc2)cc1)NC1CCCCCC1	none (no result: XBP1 UPR activ, Mdm2 MdmX PPI, UPR CHOP act)
COc1ccc(CCn2c(C3CCCCC3)nc3c(c(=O)c4ccccc4n3C)c2=O)cc1	XBP1 UPR activ 34, Mdm2 MdmX PPI 81 | XBP1 UPR conf 82 | Mdm2-MdmX conf 50 | FLuc counter 45
COc1ccc(-c2coc3cc4oc(=O)c5ccccc5c4cc23)cc1F	XBP1 UPR activ 64, Mdm2 MdmX PPI 75 | XBP1 UPR conf inactive | Mdm2-MdmX conf 55 | FLuc counter 58
CCOC(=O)C1=C(C(F)(F)F)Nc2ncnn2C1c1cc(OC)c(OC)cc1OC (centres undefined)	none
O=C(c1ccco1)N1CCN(c2ncnc3sc4c(c23)CCC4)CC1	none
O=C(NC1CCCCC1)c1cccc2c1C(=O)c1ccc(-c3ccc(OC(F)(F)F)cc3)cc1S2(=O)=O	XBP1 UPR activ 75, Mdm2 MdmX PPI 71 | XBP1 UPR conf 67 | Mdm2-MdmX conf inactive | FLuc counter 79
Cc1ccc(C(=O)NNC2=NCCC2)cc1	none
Cc1c(CCO)c(=O)n2c([nH]c3ccccc32)c1C#N	none
CC(C)N(C(=O)[C@H]1C[C@H](CC(=O)NCc2cccc(C(F)(F)F)c2)C(=O)N2CCc3c([nH]c4ccc(Cl)cc34)[C@]12C)C(C)C	XBP1 UPR activ 55, Mdm2 MdmX PPI 95 | XBP1 UPR conf 70 | Mdm2-MdmX conf 40 | FLuc counter 81
